The source made the active and inactive calls. The rule behind the calls is not given here.
system: Vaccinia virus; assay: Antiviral activity against Vaccinia virus Lederle infected in human HEL cells assessed as reduction of virus-induced cytopathogenicity at 250 uM; assay type: functional, organism-based; conditions: Orthopoxvirus vaccinia
How it was run: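 Confluent cell monolayers were infected with 100 CCID50 of virus while exposed to varying compound concentrations. Cytopathicity was scored once it was complete in untreated infected controls. EC50 was taken as the concentration that reduced virus-induced cytopathogenicity by 50%.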

| Structure (SMILES) | inhibition |
| --- | --- |
| CCOP(=O)(OCC)[C@@H]1C[C@H](C(=O)Nc2cccc(Cl)c2)ON1C (mixture of isomers) | inactive |
| CCOP(=O)(OCC)[C@@H]1C[C@H](C(=O)Nc2ccccc2Cl)ON1C (mixture of isomers) | inactive |
| CCOP(=O)(OCC)[C@@H]1C[C@H](C(=O)Nc2ccc(OC)c(OC)c2)ON1C (mixture of isomers) | inactive |
| CCOP(=O)(OCC)[C@H]1C[C@H](C(=O)Nc2ccc(OC)c(OC)c2)ON1C (mixture of isomers) | inactive |
| CCOc1ccc(NC(=O)[C@H]2C[C@H](P(=O)(OCC)OCC)N(C)O2)cc1 (mixture of isomers) | inactive |
| CCOP(=O)(OCC)[C@H]1C[C@H](C(=O)Nc2cc(OC)cc(OC)c2)ON1C (mixture of isomers) | inactive |
| CCOP(=O)(OCC)[C@@H]1C[C@H](C(=O)Nc2cc(OC)cc(OC)c2)ON1C (mixture of isomers) | inactive |
| CCOP(=O)(OCC)[C@H]1C[C@H](C(=O)Nc2cc(OC)c(OC)c(OC)c2)ON1C (mixture of isomers) | inactive |
| CCOP(=O)(OCC)[C@H]1C[C@H](C(=O)Nc2cc(OC)c(OC)cc2C#N)ON1C (mixture of isomers) | inactive |
| CCOP(=O)(OCC)[C@@H]1C[C@H](C(=O)Nc2cc(OC)c(OC)cc2C#N)ON1C (mixture of isomers) | inactive |
| CCOP(=O)(OCC)[C@H]1C[C@H](C(=O)Nc2cc(OC)c(OC)cc2C(C)=O)ON1C (mixture of isomers) | inactive |
| CCOP(=O)(OCC)[C@@H]1C[C@H](C(=O)Nc2cc(OC)c(OC)cc2C(C)=O)ON1C (mixture of isomers) | inactive |
| CCOP(=O)(OCC)[C@@H]1C[C@H](C(=O)Nc2ccc(F)cc2)ON1C (mixture of isomers) | inactive |
| CCOP(=O)(OCC)[C@H]1C[C@H](C(=O)Nc2ccc(F)cc2F)ON1C (mixture of isomers) | inactive |
| CCOP(=O)(OCC)[C@@H]1C[C@H](C(=O)Nc2ccc(F)cc2F)ON1C (mixture of isomers) | inactive |
| CCOP(=O)(OCC)[C@H]1C[C@H](C(=O)Nc2ccccc2Br)ON1C (mixture of isomers) | inactive |
| CCOP(=O)(OCC)[C@@H]1C[C@H](C(=O)Nc2ccccc2Br)ON1C (mixture of isomers) | inactive |
| CCOP(=O)(OCC)[C@@H]1C[C@H](C(=O)Nc2cccc(Br)c2)ON1C (mixture of isomers) | inactive |
| CCOP(=O)(OCC)[C@@H]1C[C@H](C(=O)Nc2ccc(Br)cc2)ON1C (mixture of isomers) | inactive |
| CCOP(=O)(OCC)[C@H]1C[C@H](C(=O)Nc2cccc(Cl)c2)ON1C (mixture of isomers) | inactive |
| CCOP(=O)(OCC)[C@H]1C[C@H](C(=O)Nc2cccc([N+](=O)[O-])c2)ON1C (mixture of isomers) | inactive |
| CCOP(=O)(OCC)[C@@H]1C[C@H](C(=O)Nc2cccc([N+](=O)[O-])c2)ON1C (mixture of isomers) | inactive |
| CCOP(=O)(OCC)[C@H]1C[C@H](C(=O)Nc2ccc([N+](=O)[O-])cc2)ON1C (mixture of isomers) | inactive |
| CCOP(=O)(OCC)[C@@H]1C[C@H](C(=O)Nc2ccc(C#N)cc2)ON1C (mixture of isomers) | inactive |
| CCOP(=O)(OCC)[C@H]1C[C@H](C(=O)Nc2ccccc2C(C)=O)ON1C (mixture of isomers) | inactive |
| CCOP(=O)(OCC)[C@@H]1C[C@H](C(=O)Nc2ccccc2C(C)=O)ON1C (mixture of isomers) | inactive |
| CCOP(=O)(OCC)[C@H]1C[C@H](C(=O)Nc2cccc(C(C)=O)c2)ON1C (mixture of isomers) | inactive |

| Structure (SMILES) | inhibition |
| --- | --- |
| CCOP(=O)(OCC)[C@@H]1C[C@H](C(=O)Nc2cccc(C)c2)ON1C (mixture of isomers) | inactive |
| CCOP(=O)(OCC)[C@@H]1C[C@H](C(=O)Nc2ccc(C)cc2)ON1C (mixture of isomers) | inactive |
| CCOP(=O)(OCC)[C@@H]1C[C@H](C(=O)Nc2cccc(OC)c2)ON1C (mixture of isomers) | inactive |
| CCOP(=O)(OCC)[C@H]1C[C@H](C(=O)Nc2ccccc2F)ON1C (mixture of isomers) | inactive |
| CCOP(=O)(OCC)[C@H]1C[C@H](C(=O)Nc2cccc(F)c2)ON1C (mixture of isomers) | inactive |
| CCOP(=O)(OCC)[C@@H]1C[C@H](C(=O)Nc2cccc(F)c2)ON1C (mixture of isomers) | inactive |
| CCOP(=O)(OCC)[C@H]1C[C@H](C(=O)Nc2ccc(Br)cc2)ON1C (mixture of isomers) | inactive |
| CCOP(=O)(OCC)[C@@H]1C[C@H](C(=O)Nc2ccc(Cl)cc2)ON1C (mixture of isomers) | inactive |
| CCOP(=O)(OCC)[C@H]1C[C@H](C(=O)Nc2ccccc2[N+](=O)[O-])ON1C (mixture of isomers) | inactive |
| CCOP(=O)(OCC)[C@@H]1C[C@H](C(=O)Nc2ccccc2[N+](=O)[O-])ON1C (mixture of isomers) | inactive |
| CCOP(=O)(OCC)[C@H]1C[C@H](C(=O)Nc2ccc(C(C)=O)cc2)ON1C (mixture of isomers) | inactive |
| CCOP(=O)(OCC)[C@@H]1C[C@@H](C(=O)Nc2ccccc2Cl)ON1C (racemic) | inactive |
| CCOc1ccc(NC(=O)[C@H]2C[C@@H](P(=O)(OCC)OCC)N(C)O2)cc1 (racemic) | inactive |
| CCOP(=O)(OCC)[C@@H]1C[C@H](C(=O)Nc2cc(OC)c(OC)c(OC)c2)ON1C (racemic) | inactive |
| CCOP(=O)(OCC)[C@H]1C[C@H](C(=O)Nc2ccc(F)cc2)ON1C (racemic) | inactive |
| CCOP(=O)(OCC)[C@@H]1C[C@H](C(=O)Nc2ccc([N+](=O)[O-])cc2)ON1C (racemic) | inactive |
| CCOP(=O)(OCC)[C@H]1C[C@H](C(=O)Nc2cccc(C#N)c2)ON1C (racemic) | inactive |
| CCOP(=O)(OCC)[C@@H]1C[C@H](C(=O)Nc2cccc(C#N)c2)ON1C (racemic) | inactive |
| CCOP(=O)(OCC)[C@H]1C[C@H](C(=O)Nc2ccc(C#N)cc2)ON1C (racemic) | inactive |
| CCOP(=O)(OCC)[C@@H]1C[C@H](C(=O)Nc2cccc(C(C)=O)c2)ON1C (racemic) | inactive |
| CCOP(=O)(OCC)[C@H]1C[C@H](C(=O)Nc2cccc(C)c2)ON1C (racemic) | inactive |
| CCOP(=O)(OCC)[C@H]1C[C@H](C(=O)Nc2cccc(OC)c2)ON1C (racemic) | inactive |
| CCOP(=O)(OCC)[C@@H]1C[C@H](C(=O)Nc2ccccc2F)ON1C (racemic) | inactive |
| CCOP(=O)(OCC)[C@H]1C[C@H](C(=O)Nc2cccc(Br)c2)ON1C (racemic) | inactive |
| CCOP(=O)(OCC)[C@@H]1C[C@H](C(=O)Nc2ccc(C(C)=O)cc2)ON1C (racemic) | inactive |
| CCOP(=O)(OCC)[C@H]1C[C@H](C(=O)Nc2ccc(C)cc2)ON1C (relative stereo) | inactive |
| CCOP(=O)(OCC)[C@H]1C[C@H](C(=O)Nc2ccc(Cl)cc2)ON1C (relative stereo) | inactive |

Source: ChEMBL document CHEMBL2331506, “Design, synthesis, antiviral and cytostatic evaluation of novel isoxazolidine nucleotide analogues with a carbamoyl linker” (Bioorg Med Chem, 2013)
